Measured values taken from ChEMBL document CHEMBL1153955, “Indolylarylsulfones bearing natural and unnatural amino acids. Discovery of potent inhibitors of HIV-1 non-nucleoside wild type and resistant mutant strains reverse transcriptase and coxsackie B4 virus” (J Med Chem, 2009).

Columns and labels:
[1] = Cytotoxicity against human HEL cells assessed as drug level causing microscopically detectable alteration of normal cell morphology after 3 days; format: cell-based
Sindbis virus = test: Antiviral activity against Sindbis virus in african green monkey Vero cells assessed as protection against virus-induced cytopathicity; format: functional, organism-based
In short: (§1)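 Confluent cell monolayers inoculated with 100 CCID₅₀ virus. After 1-2 h adsorption, residual virus removed and cultures incubated with varying compound concentrations. Cytopathicity scored once it reached completion in untreated infected controls. EC₅₀ = dose reducing virus-induced cytopathogenicity by 50%.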

[2] = Cytotoxicity against african green monkey Vero cells assessed as drug level causing microscopically detectable alteration of normal cell morphology after 3 days; format: cell-based; conditions: chlorocebus sabaeus
In short: (§2)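 Serial compound dilutions added to confluent HeLa or Vero monolayers. MCC = minimum concentration causing microscopically detectable alteration of cell morphology after 3 days of incubation.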

Felid alphaherpesvirus 1 = test: Antiviral activity against Feline herpesvirus in feline […] cells assessed as inhibition of virus-induced cytopathicity; format: functional, organism-based
[3] = target: Human immunodeficiency virus type 1 reverse transcriptase (Human immunodeficiency virus 1, UniProt Q72547, K103N); test: Inhibition of HIV1 reverse transcriptase p66/p51 K103N mutant; conditions: read-out: IC50
In short: (§3)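 Substrate was 0.5 µg poly(rA)/oligo(dT) 10:1 (0.3 µM 3′-OH ends) with 10 µM [³H]dTTP, at 37 °C. Acid-precipitable radioactivity was counted on GF/C filters after TCA washes.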

[4] = Antiproliferative activity against human Molt4/C8 cells after 3 days; format: cell-based; conditions: MOLT-4, 72 h
In short: (§4)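 Cells seeded at 5 × 10⁴ to 7.5 × 10⁴ cells/200 µL with or without serial compound dilutions; incubated at 37 °C for 2 days (L1210) or 3 days (Molt4/C8, CEM). Cell numbers counted with a Coulter counter. CC₅₀ = concentration reducing proliferation by 50% versus untreated controls, read from plots of cell number (% of control) against concentration. Means of at least two independent experiments.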

Feline coronavirus = test: Antiviral activity against Feline coronavirus in feline […] cells assessed as inhibition of virus-induced cytopathicity; format: functional, organism-based; conditions: Alphacoronavirus 1
Human alphaherpesvirus 2 = test: Antiviral activity against HSV2 G in human HEL cells assessed as protection against virus-induced cytopathicity; format: functional, organism-based; conditions: Human alphaherpesvirus 2, strain G; in short: as §1
[5] = tested on: Human immunodeficiency virus 1; test: Antiviral activity against HIV1 3B in human CEM cells assessed as protection against virus-induced cytopathicity after 4 days; format: functional, organism-based; conditions: Human immunodeficiency virus 1, 3B, CCRF-CEM, 96 h
In short: (§5)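 CEM cells (~3 × 10⁵ cells/mL) infected with ~100 CCID₅₀ per mL of HIV-1 (IIIB) or HIV-2 (ROD), then seeded into wells containing compound dilutions. After 4 days at 37 °C, syncytium (giant cell) formation was examined microscopically. EC₅₀ = concentration protecting CEM cells from HIV cytopathicity by 50%.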

Punta Toro virus = test: Antiviral activity against Punta Toro virus in african green monkey Vero cells assessed as protection against virus-induced cytopathicity; format: functional, organism-based; in short: as §1
[6] = Cytotoxicity against human HeLa cells assessed as drug level causing microscopically detectable alteration of normal cell morphology after 3 days; format: cell-based; in short: as §2
Influenza B virus [7] = test: Antiviral activity against influenza B virus in MDCK cells assessed as reduction of virus-induced cytopathicity by MTS method; format: functional, organism-based
Influenza A virus H3N2 [8] = test: Antiviral activity against influenza H3N2 virus in MDCK cells assessed as reduction of virus-induced cytopathicity by visual cytopathic effect scoring method; format: functional, organism-based
Coxsackievirus B4 [9] = test: Antiviral activity against Coxsackievirus B4 in human HeLa cells assessed as protection against virus-induced cytopathicity; format: functional, organism-based; conditions: Enterovirus B; in short: as §1
[10] = target: Human immunodeficiency virus type 1 reverse transcriptase (Human immunodeficiency virus 1, UniProt Q72547, Y181I); test: Inhibition of HIV1 reverse transcriptase p66/p51 Y181I mutant; conditions: read-out: IC50; in short: as §3
Influenza B virus [11] = test: Antiviral activity against influenza B virus in MDCK cells assessed as reduction of virus-induced cytopathicity by visual cytopathic effect scoring method; format: functional, organism-based
[12] = target: Human immunodeficiency virus type 1 reverse transcriptase (Human immunodeficiency virus 1, UniProt Q72547, L100I); test: Inhibition of HIV1 reverse transcriptase p66/p51 L100I mutant; conditions: read-out: IC50; in short: as §3
Human alphaherpesvirus 1 [13] = test: Antiviral activity against thymidine kinase deficient and acyclovir resistant HSV1 KOS in human HEL cells assessed as protection against virus-induced cytopathicity; format: functional, organism-based; conditions: Human alphaherpesvirus 1, KOS
L1210 = test: Antiproliferative activity against mouse L1210 cells after 2 days; format: cell-based; conditions: L1210, 48 h; in short: as §4
[14] = Cytotoxicity against MDCK cells assessed as drug level causing microscopically detectable alteration of normal cell morphology; format: cell-based, Canis lupus familiaris; conditions: dog
[15] = tested on: Respiratory syncytial virus; test: Antiviral activity against RSV Long in human HeLa cells assessed as protection against virus-induced cytopathicity; format: functional, organism-based; in short: as §1
Influenza A virus [16] = test: Antiviral activity against influenza H1N1 virus in MDCK cells assessed as reduction of virus-induced cytopathicity by visual cytopathic effect scoring method; format: functional, organism-based
[17] = tested on: Vesicular stomatitis virus; test: Antiviral activity against VSV in human HEL cells assessed as protection against virus-induced cytopathicity; format: functional, organism-based
[18] = target: Human immunodeficiency virus type 1 reverse transcriptase (Human immunodeficiency virus 1, UniProt Q72547); test: Inhibition of HIV1 reverse transcriptase p66/p51; conditions: read-out: IC50
Influenza A virus H3N2 [19] = test: Antiviral activity against influenza H3N2 virus in MDCK cells assessed as reduction of virus-induced cytopathicity by MTS method; format: functional, organism-based
CCRF-CEM = test: Antiproliferative activity against human CEM cells after 3 days; format: cell-based; conditions: 72 h; in short: as §4
[20] = tested on: Human immunodeficiency virus 2; test: Antiviral activity against HIV2 ROD in human CEM cells assessed as protection against virus-induced cytopathicity after 4 days; format: functional, organism-based; conditions: Human immunodeficiency virus 2, ROD, CCRF-CEM, 96 h; in short: as §5
[21] = Cytotoxicity against MDCK cells by MTS assay; format: cell-based, Canis lupus familiaris; conditions: dog
[22] = tested on: Vesicular stomatitis virus; test: Antiviral activity against VSV in human HeLa cells assessed as protection against virus-induced cytopathicity; format: functional, organism-based
[23] = Cytotoxicity against feline CRFK cells by MTS assay; format: cell-based, Felis catus; conditions: cat
Vaccinia virus = test: Antiviral activity against Vaccinia virus Lederle in human HEL cells assessed as protection against virus-induced cytopathicity; format: functional, organism-based; conditions: Orthopoxvirus vaccinia
Human alphaherpesvirus 1 [24] = test: Antiviral activity against HSV1 KOS in human HEL cells assessed as protection against virus-induced cytopathicity; format: functional, organism-based; conditions: Human alphaherpesvirus 1, KOS
[25] = tested on: Mammalian orthoreovirus 1; test: Antiviral activity against Reovirus 1 in african green monkey Vero cells assessed as protection against virus-induced cytopathicity; format: functional, organism-based; conditions: Mammalian orthoreovirus 1, Vero; in short: as §1
Human respirovirus 3 = test: Antiviral activity against Parainfluenza virus type 3 in african green monkey Vero cells assessed as protection against virus-induced cytopathicity; format: functional, organism-based; conditions: Human respirovirus 3, Vero; in short: as §1
Influenza A virus [26] = test: Antiviral activity against influenza H1N1 virus in MDCK cells assessed as reduction of virus-induced cytopathicity by MTS method; format: functional, organism-based; conditions: Influenza A virus, H1N1, MDCK
Coxsackievirus B4 [27] = test: Antiviral activity against Coxsackievirus B4 in african green monkey Vero cells assessed as protection against virus-induced cytopathicity; format: functional, organism-based; conditions: Enterovirus B; in short: as §1

| SMILES | MCC at 72 h [1] | EC50 (Sindbis virus) | MCC at 72 h [2] | EC50 (Felid alphaherpesvirus 1) | IC50 [3] | IC50 [4] | EC50 (Feline coronavirus) | EC50 (Human alphaherpesvirus 2) | EC50 [5] | EC50 (Punta Toro virus) | MCC at 72 h [6] | EC50 (Influenza B virus [7]) | EC50 (Influenza A virus H3N2 [8]) | EC50 (Coxsackievirus B4 [9]) | IC50 [10] | EC50 (Influenza B virus [11]) | IC50 [12] | EC50 (Human alphaherpesvirus 1 [13]) | IC50 (L1210) | MCC [14] | also measured |
| --- | --- | --- | --- | --- | --- | --- | --- | --- | --- | --- | --- | --- | --- | --- | --- | --- | --- | --- | --- | --- | --- |
| Cc1cc(C)cc(S(=O)(=O)c2c(C(=O)NC(C)CS(N)(=O)=O)[nH]c3ccc(Cl)c(F)c23)c1 (stereo not drawn) | 20 µM | 20 µM | 100 µM | > 4 µM | 0.003 µM | 12 µM | > 4 µM | > 4 µM | 0.0039 µM | > 20 µM | 20 µM | > 4 µM | > 4 µM | > 4 µM | > 40 µM | > 4 µM | 0.267 µM | > 4 µM | 18 µM | 20 µM | EC50 [15]: > 4 µM; EC50 (Influenza A virus [16]): > 4 µM; EC50 [17]: > 4 µM; IC50 [18]: 0.036 µM; EC50 (Influenza A virus H3N2 [19]): > 4 µM; IC50 (CCRF-CEM): 16 µM; EC50 [20]: > 10 µM; CC50 [21]: 7.3 µM; EC50 [22]: > 4 µM; CC50 [23]: 15 µM; EC50 (Vaccinia virus): > 4 µM; EC50 (Human alphaherpesvirus 1 [24]): > 4 µM; EC50 [25]: > 20 µM; EC50 (Human respirovirus 3): > 20 µM; EC50 (Influenza A virus [26]): > 4 µM; EC50 (Coxsackievirus B4 [27]): 12 µM |
| Cc1cc(C)cc(S(=O)(=O)c2c(C(=O)NCC(N)=O)[nH]c3ccc(Cl)c(F)c23)c1 | 100 µM | > 20 µM | > 100 µM | > 20 µM | 1.04 µM | 34 µM | > 20 µM | > 20 µM | 0.0031 µM | > 20 µM | 100 µM | > 4 µM | > 4 µM | 9 µM | 2.46 µM | > 4 µM | 0.319 µM | > 20 µM | 53 µM | 20 µM | EC50 [15]: 16 µM; EC50 (Influenza A virus [16]): > 4 µM; EC50 [17]: > 20 µM; IC50 [18]: 0.025 µM; EC50 (Influenza A virus H3N2 [19]): > 4 µM; IC50 (CCRF-CEM): 31 µM; EC50 [20]: > 10 µM; CC50 [21]: 7.6 µM; EC50 [22]: > 20 µM; CC50 [23]: 71 µM; EC50 (Vaccinia virus): > 20 µM; EC50 (Human alphaherpesvirus 1 [24]): > 20 µM; EC50 [25]: > 20 µM; EC50 (Human respirovirus 3): > 20 µM; EC50 (Influenza A virus [26]): > 4 µM; EC50 (Coxsackievirus B4 [27]): > 20 µM |
| Cc1cc(C)cc(S(=O)(=O)c2c(C(=O)NC(C)CC(N)=O)[nH]c3ccc(Br)cc23)c1 (stereo not drawn) | 20 µM | > 20 µM | ≥ 20 µM | > 4 µM | 0.321 µM | 16 µM | > 4 µM | > 4 µM | 0.0015 µM | > 20 µM | ≥ 20 µM | > 4 µM | > 4 µM | ≥ 20 µM | 15.8 µM | > 4 µM | 0.296 µM | > 4 µM | 16 µM | ≥ 4 µM | EC50 [15]: > 20 µM; EC50 (Influenza A virus [16]): > 4 µM; EC50 [17]: > 4 µM; IC50 [18]: 0.081 µM; EC50 (Influenza A virus H3N2 [19]): > 4 µM; IC50 (CCRF-CEM): 18 µM; EC50 [20]: > 10 µM; CC50 [21]: 79 µM; EC50 [22]: > 20 µM; CC50 [23]: 11.1 µM; EC50 (Vaccinia virus): > 4 µM; EC50 (Human alphaherpesvirus 1 [24]): > 4 µM; EC50 [25]: > 20 µM; EC50 (Human respirovirus 3): > 20 µM; EC50 (Influenza A virus [26]): > 4 µM; EC50 (Coxsackievirus B4 [27]): > 20 µM |
